Experimental data collected from several papers.
pIC50: −log10 of the molar value.
P2RX7: P2X purinoceptor 7 (P2RX7, Homo sapiens, UniProt Q99572)
TGFBR1: TGF-beta receptor type-1 (TGFBR1, Homo sapiens, UniProt P36897)
IDE: Insulin-degrading enzyme (IDE, Homo sapiens, UniProt P14735)

NC(=O)c1ccc[n+]([C@@H]2O[C@H](COP(=O)([O-])OP(=O)(O)OC[C@H]3O[C@@H](n4cnc5c(N)ncnc54)[C@H](O)[C@@H]3O)[C@@H](O)[C@H]2O)c1 — pIC50 (Protein mono-ADP-ribosyltransferase PARP3 (PARP3, Homo sapiens, UniProt Q9Y6F1); enzyme activity, inhibitor): 5.30
Cc1nc2ccc(Br)cc2c(-c2ccc(Cl)cc2)c1C(OC(C)(C)C)C(=O)O (stereo not drawn) — pIC50 (Gag-Pol polyprotein, integrase (gag-pol, Human immunodeficiency virus 1, UniProt P12497); enzyme activity, inhibitor, TR-FRET): 6.92
O=C(Nc1ccccc1OS(=O)(=O)c1ccc([N+](=O)[O-])cc1)c1ccc2ncccc2c1 — pIC50 (P2RX7; calcium signal, antagonist): 5.74
CCCC[C@H](NC(=O)C1CN(C)C1)c1ncc(-c2cc3ccccc3nc2OC)[nH]1 — pIC50 (Histone deacetylase 3 (HDAC3, Homo sapiens, UniProt O15379); enzyme activity, inhibitor): 7.80
CCOC(=O)CC1=C/C(=C\c2ccc(-c3ccccc3)cc2)c2ccc(F)cc21 — pIC50 (Prostaglandin G/H synthase 2 (Ptgs2, Mus musculus, UniProt Q05769); enzyme activity, inhibitor): ~5.00
COc1cccc(F)c1Cn1cnc(-c2ccc(F)cc2)c1-c1ccncc1 — pIC50 (TGFBR1; cell-free assay, TR-FRET): 5.91
Cc1noc([C@H](Cc2c[nH]cn2)NC(=O)CN(CCCc2ccccc2)CC(=O)O)n1 — pIC50 (IDE; enzyme activity, inhibitor, fluorescence): 6.30
O=C(O)C(CCC(c1ccccc1)(c1ccccc1)c1ccccc1)NCc1ccccc1 (racemic) — pIC50 (Kinesin-like protein KIF11 (KIF11, Homo sapiens, UniProt P52732); ATPase activity, inhibitor): < 4.31
COC(=O)[C@H](Cc1c[nH]cn1)NC(=O)CN(Cc1ccccc1)c1c(O)c(=O)c1=O — pIC50 (IDE; enzyme activity, inhibitor, fluorescence): 4.90
CN1CCN(c2ccc(Nc3ncc4cc(C#N)c(=O)n(C5CCCC5)c4n3)cc2)CC1 — pIC50 (TGFBR1; enzyme activity, inhibitor): 5.73
Cc1cc(Oc2ccc(NC(=O)c3sc(-c4ccccc4)nc3C)cc2F)c2nncn2n1 — pIC50 (Hepatocyte growth factor receptor (MET, Homo sapiens, UniProt P08581); enzyme activity, inhibitor, mobility shift): 6.20
Cc1cnc(-c2ccc(-c3ccc(NC(=O)Nc4c(F)cc(F)cc4F)cc3F)c3c2C(=O)NC3)[nH]1 — pIC50 (Serine/threonine-protein kinase 4 (STK4, Homo sapiens, UniProt Q13043); enzyme activity, inhibitor): 8.68
CC(C)C[C@H](CC(=O)NO)C(=O)N[C@@H](Cc1ccccc1)C(=O)NCCN1CCOCC1 — pIC50 (Interstitial collagenase (MMP1, Homo sapiens, UniProt P03956); enzyme activity, inhibitor, absorbance): 8.52
COc1ccc(-c2n[nH]c(=S)o2)cc1 — pIC50 (P2RX7; calcium signal, antagonist): 5.08
CC(C)OC(=O)[C@H](Cc1c[nH]cn1)NC(=O)CN(CC(=O)O)Cc1ccccc1 — pIC50 (IDE; enzyme activity, inhibitor, fluorescence): 6.52
CNC(=O)c1cc2c(Oc3ccc(NC(=O)C4(C(=O)Nc5ccc(F)cc5)CC4)cc3)ccnc2cc1OC — pIC50 (Hepatocyte growth factor receptor (MET, Homo sapiens, UniProt P08581, D1228H); enzyme activity, inhibitor, radiometric): 8.40
COC(=O)[C@H](Cc1c[nH]cn1)NC(=O)CN(CC(=O)O)Cc1ccc2ccccc2c1 — pIC50 (IDE; enzyme activity, inhibitor, fluorescence): 5.92
CC[C@H](C)[C@H](NC(C)=O)C(=O)N[C@@H](CCC(=O)O)C(=O)N[C@H](C(=O)N[C@H](C=O)CC(=O)O)[C@@H](C)O — pIC50 (Caspase-9 (CASP9, Homo sapiens, UniProt P55211); enzyme activity, inhibitor): 7.66
